pIC50, pKi: −log10 of the molar value.
Experiments:
[1] = Blood clearance in rat; format: ADME, organism-based
[2] = Volume of distribution in rat; format: ADME, organism-based; conditions: in vivo
[3] = molecular target: Cytochrome P450 3A4 (Homo sapiens, UniProt P08684); experiment: Inhibition of human CYP3A4 after 10 mins; format: ADME
In short: (§1)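 Recombinant human CYP bactosomes (0.1 mg/mL) were pre-incubated 10 min at 37 °C in 50 mM phosphate pH 7.4 with compound (0.1–10 μM) and a fluorogenic substrate. Substrates: ethoxyresorufin 0.5 μM (1A2), FCA 50 μM (2C9), BMC 10 μM (2C19), MMC 10 μM (2D6), DEF 1 μM or 7-BQ 25 μM (3A4). Adding an NADPH-regenerating system started the reaction, and metabolite fluorescence was read over 10 min. The IC50 came from rate as percent of control; miconazole served as positive control, with triplicates.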

[4] = molecular target: T1, Sodium-dependent noradrenaline transporter (Homo sapiens, UniProt P23975); experiment: Displacement of [3H]nisoxetine from human recombinant NET by SPA
T1 sequence (P23975 whole entry): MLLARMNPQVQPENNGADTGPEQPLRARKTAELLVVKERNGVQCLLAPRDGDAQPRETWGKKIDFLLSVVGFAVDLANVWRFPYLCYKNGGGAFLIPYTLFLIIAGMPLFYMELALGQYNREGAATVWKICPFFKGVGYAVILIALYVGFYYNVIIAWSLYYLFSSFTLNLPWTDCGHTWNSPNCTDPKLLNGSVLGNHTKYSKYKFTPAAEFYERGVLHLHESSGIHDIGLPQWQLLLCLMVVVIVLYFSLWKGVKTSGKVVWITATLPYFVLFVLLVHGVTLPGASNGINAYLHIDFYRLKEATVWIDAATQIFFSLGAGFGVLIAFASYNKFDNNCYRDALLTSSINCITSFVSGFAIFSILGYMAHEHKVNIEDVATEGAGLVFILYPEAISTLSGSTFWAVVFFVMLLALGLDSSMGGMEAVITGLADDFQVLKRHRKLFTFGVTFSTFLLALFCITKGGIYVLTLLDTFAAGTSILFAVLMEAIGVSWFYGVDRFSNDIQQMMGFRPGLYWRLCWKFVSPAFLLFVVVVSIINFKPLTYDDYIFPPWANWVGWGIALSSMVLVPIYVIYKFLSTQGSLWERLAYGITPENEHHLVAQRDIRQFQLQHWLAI
In short: (§2)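 SPA binding on BacMam-expressed human transporter membranes (SERT 6, NET 40, DAT 20 μg/mL) with SPA beads (1 mg/mL SERT; 2 mg/mL NET, DAT), 0.02% Pluronic F-127. Radioligands: 3 nM [3H]citalopram (SERT), 10 nM [3H]nisoxetine (NET), 10 nM [3H]WIN-35,428 (DAT). Buffer 20 mM HEPES, 145 mM NaCl, 5 mM KCl, pH 7.4; overnight, room temperature; imager read; four-parameter fit, Cheng-Prusoff pKi.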

[5] = molecular target: T2, Sodium-dependent serotonin transporter (Homo sapiens, UniProt P31645); experiment: Displacement of [N-methyl-3H]citalopram from human recombinant SERT expressed in pig LLCPK cells after 2 hrs by liquid scintillation counting; format: cell-based
T2 sequence (P31645 whole entry): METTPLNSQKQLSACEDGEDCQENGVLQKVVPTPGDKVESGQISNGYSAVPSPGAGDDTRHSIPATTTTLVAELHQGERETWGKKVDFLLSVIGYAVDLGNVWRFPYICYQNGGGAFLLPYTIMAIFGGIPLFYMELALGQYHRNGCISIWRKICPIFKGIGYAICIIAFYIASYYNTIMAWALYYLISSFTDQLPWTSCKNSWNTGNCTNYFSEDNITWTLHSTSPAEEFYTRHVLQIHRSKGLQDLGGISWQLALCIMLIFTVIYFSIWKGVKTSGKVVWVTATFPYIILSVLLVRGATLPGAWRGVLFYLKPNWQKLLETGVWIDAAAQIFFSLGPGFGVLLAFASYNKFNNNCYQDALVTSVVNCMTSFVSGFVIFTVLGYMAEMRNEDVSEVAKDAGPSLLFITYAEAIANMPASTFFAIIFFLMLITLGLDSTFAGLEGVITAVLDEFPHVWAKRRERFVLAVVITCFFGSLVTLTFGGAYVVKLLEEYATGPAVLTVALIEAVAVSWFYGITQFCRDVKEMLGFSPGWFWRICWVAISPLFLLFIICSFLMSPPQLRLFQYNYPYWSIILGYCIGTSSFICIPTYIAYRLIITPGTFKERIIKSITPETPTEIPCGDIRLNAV

[6] = tested on: Rattus norvegicus; experiment: Ex vivo SERT occupancy in Sprague-Dawley rat cortex at 10 mg/kg, po after 1 hr by autoradiography; format: functional
In short: (§3)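 Oral dosing in rats. SERT occupancy was taken from [3H]citalopram binding to brain cortex prepared 1 h after administration.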

[7] = tested on: Rattus norvegicus; experiment: Ex vivo SERT occupancy in Sprague-Dawley rat cortex at 0.3 mg/kg, po after 1 hr by autoradiography; format: functional; in short: as §3
[8] = molecular target: Transporter (Rattus norvegicus, UniProt Q63380); experiment: Displacement of [3H]nisoxetine from NET in rat hippocampus after 2 hrs by liquid scintillation counting; format: tissue-based
Chain of Transporter (Q63380 whole entry): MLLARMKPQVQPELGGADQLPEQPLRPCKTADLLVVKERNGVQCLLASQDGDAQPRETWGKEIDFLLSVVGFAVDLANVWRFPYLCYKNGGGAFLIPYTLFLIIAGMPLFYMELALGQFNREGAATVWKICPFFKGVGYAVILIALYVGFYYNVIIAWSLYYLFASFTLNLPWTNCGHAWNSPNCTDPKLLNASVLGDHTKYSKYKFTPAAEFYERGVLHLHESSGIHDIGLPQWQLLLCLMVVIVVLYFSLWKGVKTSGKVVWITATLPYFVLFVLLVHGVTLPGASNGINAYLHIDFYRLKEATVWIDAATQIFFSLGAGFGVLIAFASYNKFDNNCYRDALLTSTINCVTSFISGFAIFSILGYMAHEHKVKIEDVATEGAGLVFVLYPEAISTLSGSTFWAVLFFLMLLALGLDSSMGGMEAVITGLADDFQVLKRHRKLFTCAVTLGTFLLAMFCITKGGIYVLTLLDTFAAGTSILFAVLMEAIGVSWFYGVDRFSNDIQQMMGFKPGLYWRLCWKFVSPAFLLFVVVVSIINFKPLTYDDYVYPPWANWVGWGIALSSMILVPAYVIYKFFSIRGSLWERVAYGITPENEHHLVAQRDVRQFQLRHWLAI
In short: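 Rat hippocampus membranes (40 μg protein/well), competition filtration binding run as for human recombinant NET: 1.5 nM [3H]nisoxetine, test compound added from 100x DMSO solution, 10 μM desipramine for nonspecific binding. Incubated for 2 h at room temperature, filtered on PEI-presoaked GF/B, and washed with ice-cold 0.9% NaCl. Read by scintillation counting; four-parameter logistic pIC50 converted to pKi by Cheng-Prusoff.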

[9] = tested on: Rattus norvegicus; experiment: Ex vivo SERT occupancy in Sprague-Dawley rat cortex at 20 mg/kg, po after 1 hr by autoradiography; format: functional; in short: as §3
[10] = molecular target: Sodium-dependent dopamine transporter (Mus musculus, UniProt Q61327); experiment: Displacement of [3H]WIN-35428 from DAT in mouse brain; format: tissue-based
Chain of Sodium-dependent dopamine transporter (Mus musculus, UniProt Q61327) (Q61327 whole entry): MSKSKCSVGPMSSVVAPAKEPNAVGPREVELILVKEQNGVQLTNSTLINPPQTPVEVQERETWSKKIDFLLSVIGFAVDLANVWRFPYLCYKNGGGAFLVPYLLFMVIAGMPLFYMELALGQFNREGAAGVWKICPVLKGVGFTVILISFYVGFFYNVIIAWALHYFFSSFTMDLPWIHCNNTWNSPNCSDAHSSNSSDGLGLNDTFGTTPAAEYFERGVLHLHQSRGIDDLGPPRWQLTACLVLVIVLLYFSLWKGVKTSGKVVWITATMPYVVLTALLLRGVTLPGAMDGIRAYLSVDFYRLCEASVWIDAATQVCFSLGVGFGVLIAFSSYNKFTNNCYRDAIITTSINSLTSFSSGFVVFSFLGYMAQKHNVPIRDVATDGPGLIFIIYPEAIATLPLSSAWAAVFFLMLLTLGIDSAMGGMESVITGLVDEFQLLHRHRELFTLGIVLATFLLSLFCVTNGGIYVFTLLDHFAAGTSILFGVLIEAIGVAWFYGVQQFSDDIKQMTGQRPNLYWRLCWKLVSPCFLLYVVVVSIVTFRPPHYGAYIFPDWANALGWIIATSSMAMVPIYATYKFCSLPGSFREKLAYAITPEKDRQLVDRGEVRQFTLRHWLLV

[11] = molecular target: T3, Sodium-dependent dopamine transporter (Homo sapiens, UniProt Q01959); experiment: Inhibition of [3H]dopamine reuptake at human DAT expressed in pig LLCPK cells after 1 hr; format: cell-based
T3 sequence (Q01959 whole entry): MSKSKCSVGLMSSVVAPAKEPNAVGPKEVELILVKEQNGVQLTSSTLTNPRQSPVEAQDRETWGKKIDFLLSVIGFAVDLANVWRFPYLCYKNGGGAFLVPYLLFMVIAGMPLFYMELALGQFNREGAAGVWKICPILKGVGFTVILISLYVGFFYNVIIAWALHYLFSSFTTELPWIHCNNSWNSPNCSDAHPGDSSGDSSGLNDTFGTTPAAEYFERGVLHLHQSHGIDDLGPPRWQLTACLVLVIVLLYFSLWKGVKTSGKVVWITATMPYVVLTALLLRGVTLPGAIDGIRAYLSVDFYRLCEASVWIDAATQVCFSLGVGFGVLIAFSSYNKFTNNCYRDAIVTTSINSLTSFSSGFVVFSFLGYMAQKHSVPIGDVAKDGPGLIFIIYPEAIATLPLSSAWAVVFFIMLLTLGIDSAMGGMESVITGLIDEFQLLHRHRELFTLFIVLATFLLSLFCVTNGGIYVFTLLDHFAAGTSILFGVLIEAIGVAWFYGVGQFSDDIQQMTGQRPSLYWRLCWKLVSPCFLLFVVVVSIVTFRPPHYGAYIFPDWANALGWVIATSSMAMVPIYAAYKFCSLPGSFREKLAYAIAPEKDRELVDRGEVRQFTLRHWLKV
In short: (§4)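 Uptake SPA on stably transfected LLCPK cells with SPA beads (1.5 mg/mL SERT, NET; 2 mg/mL DAT) and 0.02% Pluronic F-127 in 20 mM HEPES, 145 mM NaCl, 5 mM KCl, pH 7.4. Cells/well: SERT 25 000, NET 50 000, DAT 75 000. Started by adding 35 nM [3H]serotonin, 45 nM [3H]noradrenalin or 75 nM [3H]dopamine (solutions added); 1 h, room temperature; four-parameter fit; n = 3.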

[12] = molecular target: Sodium-dependent noradrenaline transporter (Mus musculus, UniProt O55192); experiment: Displacement of [3H]nisoxetine from NET in mouse brain; format: tissue-based
Chain of Sodium-dependent noradrenaline transporter (Mus musculus, UniProt O55192) (O55192 whole entry): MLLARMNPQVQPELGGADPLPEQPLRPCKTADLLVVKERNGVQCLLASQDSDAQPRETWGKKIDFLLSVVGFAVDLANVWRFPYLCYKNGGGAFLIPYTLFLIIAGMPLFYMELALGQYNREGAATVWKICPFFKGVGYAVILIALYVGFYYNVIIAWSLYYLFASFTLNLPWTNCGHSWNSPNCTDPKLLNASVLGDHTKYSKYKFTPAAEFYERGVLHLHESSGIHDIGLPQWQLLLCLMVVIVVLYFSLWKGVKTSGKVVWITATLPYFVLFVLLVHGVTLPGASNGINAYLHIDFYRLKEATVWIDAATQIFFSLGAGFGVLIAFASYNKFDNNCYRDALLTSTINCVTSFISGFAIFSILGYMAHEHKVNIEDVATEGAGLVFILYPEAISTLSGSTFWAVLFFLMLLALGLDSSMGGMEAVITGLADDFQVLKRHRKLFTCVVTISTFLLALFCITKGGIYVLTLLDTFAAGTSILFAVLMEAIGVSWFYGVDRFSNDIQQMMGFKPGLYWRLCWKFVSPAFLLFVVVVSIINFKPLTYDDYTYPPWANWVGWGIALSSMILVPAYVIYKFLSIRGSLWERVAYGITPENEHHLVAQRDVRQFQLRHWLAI

[13] = molecular target: Cytochrome P450 2C19 (Homo sapiens, UniProt P33261); experiment: Inhibition of human CYP2C19 after 10 mins; format: ADME; in short: as §1
Chain of Cytochrome P450 2C19 (P33261 whole entry): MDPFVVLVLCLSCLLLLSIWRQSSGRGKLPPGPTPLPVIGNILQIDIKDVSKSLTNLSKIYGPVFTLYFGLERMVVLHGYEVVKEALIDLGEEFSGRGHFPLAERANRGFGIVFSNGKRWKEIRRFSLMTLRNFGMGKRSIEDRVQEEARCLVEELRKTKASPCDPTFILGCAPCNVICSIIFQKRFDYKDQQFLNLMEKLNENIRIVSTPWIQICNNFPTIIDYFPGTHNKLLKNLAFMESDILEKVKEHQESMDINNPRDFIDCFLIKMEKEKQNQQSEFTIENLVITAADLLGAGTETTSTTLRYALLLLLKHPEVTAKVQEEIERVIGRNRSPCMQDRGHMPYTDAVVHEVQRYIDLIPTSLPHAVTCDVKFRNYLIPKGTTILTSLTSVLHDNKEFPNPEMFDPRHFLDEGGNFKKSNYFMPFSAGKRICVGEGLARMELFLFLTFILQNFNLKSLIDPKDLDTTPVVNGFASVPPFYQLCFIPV

[14] = molecular target: T1, Sodium-dependent noradrenaline transporter; experiment: Inhibition of [3H]noradrenalin reuptake at human NET expressed in pig LLCPK cells after 1 hr; format: cell-based; in short: as §4
[15] = tested on: Rattus norvegicus; experiment: Ex vivo SERT occupancy in Sprague-Dawley rat substantia nigra at 10 mg/kg, po […] by autoradiography; format: functional
[16] = Half life in rat; format: ADME, organism-based; conditions: in vivo
[17] = molecular target: Sodium-dependent serotonin transporter (Mus musculus, UniProt Q60857); experiment: Displacement of [3H]-citalopram from SERT in mouse cortex after 2 hrs by liquid scintillation counting
In short: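 Mouse cortex membranes (7 μg protein/well) were incubated 2 h at room temperature with [³H]citalopram, added at 0.25 nM. Test compound came from a 100× DMSO solution. Nonspecific binding was defined with 10 μM fluoxetine (final). Bound ligand was collected by filtration on PEI-presoaked GF/B filters, washed with ice-cold 0.9% NaCl and scintillation counted. A four-parameter logistic fit gave pIC50, converted to pKi by Cheng-Prusoff.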

[18] = molecular target: Sodium-dependent serotonin transporter (Rattus norvegicus, UniProt P31652); experiment: Displacement of [3H]-citalopram from SERT in rat cortex after 2 hrs by liquid scintillation counting
[19] = tested on: Rattus norvegicus; experiment: Ex vivo SERT occupancy in Sprague-Dawley rat superior coulliculus at 10 mg/kg, po […] by autoradiography; format: functional
[20] = molecular target: T3, Sodium-dependent dopamine transporter; experiment: Displacement of [3H]WIN-35428 from human recombinant DAT by SPA; in short: as §2
[21] = tested on: Rattus norvegicus; experiment: Ex vivo SERT occupancy in Sprague-Dawley rat dorsal raphe at 10 mg/kg, po […] by autoradiography; format: functional
[22] = molecular target: T3, Sodium-dependent dopamine transporter; experiment: Displacement of [N-methyl-3H]WIN-35428 from human recombinant DAT expressed in pig LLCPK cells after 2 hrs by liquid scintillation counting; format: cell-based
[23] = molecular target: T2, Sodium-dependent serotonin transporter; experiment: Displacement of [3H]citalopram from human recombinant SERT by SPA; in short: as §2
[24] = molecular target: T2, Sodium-dependent serotonin transporter; experiment: Inhibition of [3H]serotonin reuptake at human SERT expressed in pig LLCPK cells after 1 hr; format: cell-based; in short: as §4
[25] = Oral bioavailability in rat; format: ADME, organism-based; conditions: in vivo
[26] = tested on: Rattus norvegicus; experiment: Ex vivo SERT occupancy in Sprague-Dawley rat cortex at 0.03 mg/kg, po after 1 hr by autoradiography; format: functional; in short: as §3
[27] = molecular target: Cytochrome P450 2C9 (Homo sapiens, UniProt P11712); experiment: Inhibition of human CYP2C9 after 10 mins; format: ADME; in short: as §1
Chain of Cytochrome P450 2C9 (P11712 whole entry): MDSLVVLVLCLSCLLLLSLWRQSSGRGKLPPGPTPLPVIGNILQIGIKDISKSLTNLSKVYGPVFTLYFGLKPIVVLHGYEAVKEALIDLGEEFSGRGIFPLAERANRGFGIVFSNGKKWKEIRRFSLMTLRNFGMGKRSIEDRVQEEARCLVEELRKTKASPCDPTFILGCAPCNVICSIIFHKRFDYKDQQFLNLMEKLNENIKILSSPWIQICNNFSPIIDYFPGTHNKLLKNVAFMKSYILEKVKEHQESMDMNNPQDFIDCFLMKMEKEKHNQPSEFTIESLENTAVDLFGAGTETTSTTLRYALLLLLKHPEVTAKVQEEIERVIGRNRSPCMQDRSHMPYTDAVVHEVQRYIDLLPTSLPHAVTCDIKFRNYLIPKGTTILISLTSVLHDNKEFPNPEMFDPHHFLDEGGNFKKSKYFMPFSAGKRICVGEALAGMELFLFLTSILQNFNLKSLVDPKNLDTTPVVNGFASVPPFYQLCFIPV

[28] = Ratio of drug level in brain to blood in rat; format: ADME, tissue-based
[29] = tested on: Rattus norvegicus; experiment: Ex vivo SERT occupancy in Sprague-Dawley rat cortex at 1 mg/kg, po after 1 hr by autoradiography; format: functional; in short: as §3
[30] = molecular target: Sodium-dependent dopamine transporter (Rattus norvegicus, UniProt P23977); experiment: Displacement of [3H]WIN-35428 from DAT in rat striatum after 2 hrs by liquid scintillation counting
Chain of Sodium-dependent dopamine transporter (Rattus norvegicus, UniProt P23977) (P23977 whole entry): as the sequence (Q61327 whole entry) above, with P21S, V57A, S194A, R600H, V619L counted along it

[31] = molecular target: T1, Sodium-dependent noradrenaline transporter; experiment: Displacement of [N-methyl-3H]nisoxetine from human recombinant NET expressed in pig LLCPK cells after 2 hrs by liquid scintillation counting; format: cell-based
[32] = tested on: Rattus norvegicus; experiment: Ex vivo SERT occupancy in Sprague-Dawley rat striatum at 10 mg/kg, po […] by autoradiography; format: functional
[33] = molecular target: Cytochrome P450 2D6 (Homo sapiens, UniProt P10635); experiment: Inhibition of human CYP2D6 after 10 mins; format: ADME; in short: as §1
[34] = tested on: Rattus norvegicus; experiment: Ex vivo SERT occupancy in Sprague-Dawley rat cortex at 3 mg/kg, po after 1 hr by autoradiography; format: functional; in short: as §3
[35] = molecular target: T4, Cytochrome P450 1A2 (Homo sapiens, UniProt P05177); experiment: Inhibition of human CYP1A2 after 10 mins; format: ADME; in short: as §1
T4 sequence (P05177 whole entry): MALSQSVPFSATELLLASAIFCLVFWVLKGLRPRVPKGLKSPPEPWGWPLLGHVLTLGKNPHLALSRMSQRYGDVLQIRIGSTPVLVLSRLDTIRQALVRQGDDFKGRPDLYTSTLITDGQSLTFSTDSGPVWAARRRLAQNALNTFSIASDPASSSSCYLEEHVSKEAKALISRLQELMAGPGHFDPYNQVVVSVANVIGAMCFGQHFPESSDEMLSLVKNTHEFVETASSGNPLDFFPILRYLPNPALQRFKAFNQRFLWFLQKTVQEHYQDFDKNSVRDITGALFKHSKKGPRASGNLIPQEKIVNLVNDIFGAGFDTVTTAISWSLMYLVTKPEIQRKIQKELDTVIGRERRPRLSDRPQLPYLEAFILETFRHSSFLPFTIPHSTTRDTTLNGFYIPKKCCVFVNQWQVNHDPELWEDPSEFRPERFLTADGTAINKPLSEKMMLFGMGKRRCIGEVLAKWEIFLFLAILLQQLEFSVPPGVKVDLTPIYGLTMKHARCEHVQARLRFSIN

[36] = tested on: Rattus norvegicus; experiment: Ex vivo SERT occupancy in Sprague-Dawley rat cortex at 0.1 mg/kg, po after 1 hr by autoradiography; format: functional

COC[C@@]12CNCC[C@]1(c1ccc(Cl)c(Cl)c1)C2 (relative stereo; 17) [GSK1360707]
clearance [1]: 48 mL/min | Vd [2]: 5.8 L/kg | pIC50 [3]: 5.00 | pKi [4]: 7.92 | pKi [5]: 9.20 | Activity [6]: >=95% | Activity [7]: 36.3% | pKi [8]: 8.60 | Activity [9]: 98.2% | pKi [10]: 8.00 | pIC50 [11]: 8.70 | pKi [12]: 8.80 | pIC50 [13]: 5.00 | pIC50 [14]: 8.70 | Activity [15]: >=95% | half-life [16]: 1.7 h | pKi [17]: 8.80 | pKi [18]: 8.90 | Activity [19]: >=95% | pKi [20]: 7.92 | Activity [21]: 87.92% | pKi [22]: 8.00 | pKi [23]: 8.98 | pIC50 [24]: 8.40 | bioavailability [25]: 54% | Activity [26]: 4.6% | pIC50 [27]: 5.00 | Kp [28]: 6.3 | Activity [29]: 58.2% | pKi [30]: 8.00 | pKi [31]: 8.10 | Activity [32]: >=95% | pIC50 [33]: 5.52 | Activity [34]: 82.8% | pIC50 [35]: 5.00 | Activity [36]: 12.6%
